≈ marks a conversion by molar mass, not a printed value.
Assays:
[1] = tested on: Staphylococcus aureus; assay: Antibacterial activity against methicillin-resistant Staphylococcus aureus isolate 11 incubated overnight by agar dilution method; assay type: functional
Procedure, shortened: (§1)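 MIC by agar dilution. Strains were grown overnight in LB broth and diluted, then about 10^4 CFU (2 μL spots) were spotted onto LB agar plates containing test compound at 0.5 to 8 μg mL−1 agar. Plates were incubated overnight at 37 °C and inspected for growth. Clinical MSSA and MRSA isolates came from local hospitals.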

[2] = tested on: Staphylococcus aureus; assay: Antibacterial activity against methicillin-sensitive Staphylococcus aureus isolate 3 incubated overnight by agar dilution method; assay type: functional; procedure, shortened: as §1
[3] = tested on: Staphylococcus aureus; assay: Antibacterial activity against methicillin-sensitive Staphylococcus aureus isolate 2 incubated overnight by agar dilution method; assay type: functional; procedure, shortened: as §1
[4] = tested on: Staphylococcus aureus; assay: Antibacterial activity against Staphylococcus aureus ATCC 29213 incubated overnight by agar dilution method; assay type: functional; procedure, shortened: as §1
[5] = Stability of the compound in PBS at pH 5.8 at 0.1 mg/ml after 16 hrs by HPLC analysis; assay type: physicochemical; settings: buffer, pH 5.8, 16 h
Procedure, shortened: (§2)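 Compound at 0.1 mg mL−1 dissolved in 1 mM PBS at the stated pH. Held at 37 °C for 16 h. Remaining compound and retro-Michael reversion products analysed by HPLC.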

[6] = tested on: Staphylococcus aureus; assay: Antibacterial activity against methicillin-resistant Staphylococcus aureus isolate 9 incubated overnight by agar dilution method; assay type: functional; procedure, shortened: as §1
[7] = tested on: Staphylococcus aureus; assay: Antibacterial activity against methicillin-sensitive Staphylococcus aureus isolate 1 incubated overnight by agar dilution method; assay type: functional; procedure, shortened: as §1
[8] = tested on: Staphylococcus aureus; assay: Antibacterial activity against methicillin-resistant Staphylococcus aureus isolate 6 incubated overnight by agar dilution method; assay type: functional; procedure, shortened: as §1
[9] = tested on: Staphylococcus aureus; assay: Antibacterial activity against methicillin-resistant Staphylococcus aureus isolate 10 incubated overnight by agar dilution method; assay type: functional; procedure, shortened: as §1
[10] = tested on: Staphylococcus aureus; assay: Antibacterial activity against methicillin-resistant Staphylococcus aureus isolate 8 incubated overnight by agar dilution method; assay type: functional; procedure, shortened: as §1
[11] = tested on: Staphylococcus aureus; assay: Antibacterial activity against methicillin-sensitive Staphylococcus aureus isolate 4 incubated overnight by agar dilution method; assay type: functional; procedure, shortened: as §1
[12] = Stability of the compound in PBS at pH 7.1 at 0.1 mg/ml after 16 hrs by HPLC analysis; assay type: physicochemical; settings: buffer, pH 7.1, 16 h; procedure, shortened: as §2
[13] = tested on: Staphylococcus aureus; assay: Antibacterial activity against methicillin-resistant Staphylococcus aureus isolate 5 incubated overnight by agar dilution method; assay type: functional; procedure, shortened: as §1
[14] = tested on: Staphylococcus aureus; assay: Antibacterial activity against methicillin-resistant Staphylococcus aureus isolate 7 incubated overnight by agar dilution method; assay type: functional; procedure, shortened: as §1

C[C@]12C[C@]34C[C@@H]1C[C@H](O2)[C@H]3[C@](C)(CCC(=O)Nc1c(O)ccc(C(=O)O)c1O)C(=O)C[C@@H]4SC(=O)c1ccccc1
MIC [1]: 2 µg/mL (≈ 3.45 µM)
MIC [2]: 1 µg/mL (≈ 1.73 µM)
MIC [3]: 1 µg/mL (≈ 1.73 µM)
MIC [4]: 1 µg/mL (≈ 1.73 µM)
Stability [5]: Stable
MIC [6]: 1 µg/mL (≈ 1.73 µM)
MIC [7]: 1 µg/mL (≈ 1.73 µM)
MIC [8]: 1 µg/mL (≈ 1.73 µM)
MIC [9]: 1 µg/mL (≈ 1.73 µM)
MIC [10]: 1 µg/mL (≈ 1.73 µM)
MIC [11]: 1 µg/mL (≈ 1.73 µM)
Stability [12]: Stable
MIC [13]: 2 µg/mL (≈ 3.45 µM)
MIC [14]: 2 µg/mL (≈ 3.45 µM)

CCS[C@H]1CC(=O)[C@@](C)(CCC(=O)Nc2c(O)ccc(C(=O)O)c2O)[C@@H]2[C@@H]3C[C@H]4C[C@]12C[C@]4(C)O3
MIC [1]: 1 µg/mL (≈ 1.99 µM)
MIC [2]: 1 µg/mL (≈ 1.99 µM)
MIC [3]: 0.5 µg/mL (≈ 0.993 µM)
MIC [4]: 0.5 µg/mL (≈ 0.993 µM)
Stability [5]: Stable
MIC [6]: 1 µg/mL (≈ 1.99 µM)
MIC [7]: 0.5 µg/mL (≈ 0.993 µM)
MIC [8]: 2 µg/mL (≈ 3.97 µM)
MIC [9]: 1 µg/mL (≈ 1.99 µM)
MIC [10]: 1 µg/mL (≈ 1.99 µM)
MIC [11]: 1 µg/mL (≈ 1.99 µM)
Stability [12]: Stable
MIC [13]: 1 µg/mL (≈ 1.99 µM)
MIC [14]: 1 µg/mL (≈ 1.99 µM)

C[C@]12C[C@]34C[C@@H]1C[C@H](O2)[C@H]3[C@](C)(CCC(=O)Nc1c(O)ccc(C(=O)O)c1O)C(=O)C[C@@H]4SC(=O)c1cccc(C(F)(F)F)c1
MIC [1]: 2 µg/mL (≈ 3.09 µM)
MIC [2]: 1 µg/mL (≈ 1.54 µM)
MIC [3]: 1 µg/mL (≈ 1.54 µM)
MIC [4]: 2 µg/mL (≈ 3.09 µM)
MIC [6]: 1 µg/mL (≈ 1.54 µM)
MIC [7]: 1 µg/mL (≈ 1.54 µM)
MIC [8]: 1 µg/mL (≈ 1.54 µM)
MIC [9]: 1 µg/mL (≈ 1.54 µM)
MIC [10]: 1 µg/mL (≈ 1.54 µM)
MIC [11]: 0.5 µg/mL (≈ 0.772 µM)
MIC [13]: 1 µg/mL (≈ 1.54 µM)
MIC [14]: 2 µg/mL (≈ 3.09 µM)

C[C@]12C[C@]34C[C@@H]1C[C@H](O2)[C@H]3[C@](C)(CCC(=O)Nc1c(O)ccc(C(=O)O)c1O)C(=O)C[C@@H]4SC(=O)c1cccc(F)c1
MIC [1]: 2 µg/mL (≈ 3.35 µM)
MIC [2]: 1 µg/mL (≈ 1.67 µM)
MIC [3]: 1 µg/mL (≈ 1.67 µM)
MIC [4]: 2 µg/mL (≈ 3.35 µM)
MIC [6]: 1 µg/mL (≈ 1.67 µM)
MIC [7]: 1 µg/mL (≈ 1.67 µM)
MIC [8]: 1 µg/mL (≈ 1.67 µM)
MIC [9]: 1 µg/mL (≈ 1.67 µM)
MIC [10]: 1 µg/mL (≈ 1.67 µM)
MIC [11]: 1 µg/mL (≈ 1.67 µM)
MIC [13]: 1 µg/mL (≈ 1.67 µM)
MIC [14]: 2 µg/mL (≈ 3.35 µM)

C=C1C[C@@]23CCC1C[C@@H]2[C@](C)(CCC(=O)Nc1c(O)ccc(C(=O)O)c1O)C(=O)C[C@@H]3SC(C)=O (single isomer, unassigned)
MIC [1]: 4 µg/mL (≈ 7.97 µM)
MIC [2]: 1 µg/mL (≈ 1.99 µM)
MIC [3]: 1 µg/mL (≈ 1.99 µM)
MIC [4]: 4 µg/mL (≈ 7.97 µM)
Stability [5]: Stable
MIC [6]: 2 µg/mL (≈ 3.99 µM)
MIC [7]: 1 µg/mL (≈ 1.99 µM)
MIC [8]: 2 µg/mL (≈ 3.99 µM)
MIC [9]: 2 µg/mL (≈ 3.99 µM)
MIC [10]: 2 µg/mL (≈ 3.99 µM)
MIC [11]: 1 µg/mL (≈ 1.99 µM)
Stability [12]: Stable
MIC [13]: 2 µg/mL (≈ 3.99 µM)
MIC [14]: 2 µg/mL (≈ 3.99 µM)

C[C@]12C[C@@]34C=CC(=O)[C@@](C)(CCC(=O)Nc5c(O)ccc(C(=O)O)c5O)[C@@H]3[C@H](C[C@@H]1C4)O2
MIC [1]: 1 µg/mL (≈ 2.27 µM)
MIC [2]: 0.5 µg/mL (≈ 1.13 µM)
MIC [3]: 0.5 µg/mL (≈ 1.13 µM)
MIC [4]: 1 µg/mL (≈ 2.27 µM)
MIC [6]: 1 µg/mL (≈ 2.27 µM)
MIC [7]: 0.5 µg/mL (≈ 1.13 µM)
MIC [8]: 1 µg/mL (≈ 2.27 µM)
MIC [9]: 0.5 µg/mL (≈ 1.13 µM)
MIC [10]: 1 µg/mL (≈ 2.27 µM)
MIC [11]: 0.5 µg/mL (≈ 1.13 µM)
MIC [13]: 1 µg/mL (≈ 2.27 µM)
MIC [14]: 1 µg/mL (≈ 2.27 µM)

C=C1C[C@@]23CCC1C[C@@H]2[C@](C)(CCC(=O)Nc1c(O)ccc(C(=O)O)c1O)C(=O)C[C@@H]3SC(=O)c1ccccc1 (single isomer, unassigned)
MIC [1]: 2 µg/mL (≈ 3.55 µM)
MIC [2]: 1 µg/mL (≈ 1.77 µM)
MIC [3]: 1 µg/mL (≈ 1.77 µM)
MIC [4]: 4 µg/mL (≈ 7.1 µM)
MIC [6]: 2 µg/mL (≈ 3.55 µM)
MIC [7]: 1 µg/mL (≈ 1.77 µM)
MIC [8]: 2 µg/mL (≈ 3.55 µM)
MIC [9]: 1 µg/mL (≈ 1.77 µM)
MIC [10]: 2 µg/mL (≈ 3.55 µM)
MIC [11]: 1 µg/mL (≈ 1.77 µM)
MIC [13]: 2 µg/mL (≈ 3.55 µM)
MIC [14]: 4 µg/mL (≈ 7.1 µM)

CC(=O)S[C@H]1CC(=O)[C@@](C)(CCC(=O)Nc2c(O)ccc(C(=O)O)c2O)[C@@H]2[C@@H]3C[C@H]4C[C@]12C[C@]4(C)O3
MIC [1]: 4 µg/mL (≈ 7.73 µM)
MIC [2]: 2 µg/mL (≈ 3.86 µM)
MIC [3]: 2 µg/mL (≈ 3.86 µM)
MIC [4]: 2 µg/mL (≈ 3.86 µM)
MIC [6]: 2 µg/mL (≈ 3.86 µM)
MIC [7]: 2 µg/mL (≈ 3.86 µM)
MIC [8]: 2 µg/mL (≈ 3.86 µM)
MIC [9]: 2 µg/mL (≈ 3.86 µM)
MIC [10]: 2 µg/mL (≈ 3.86 µM)
MIC [11]: 2 µg/mL (≈ 3.86 µM)
MIC [13]: 2 µg/mL (≈ 3.86 µM)
MIC [14]: 4 µg/mL (≈ 7.73 µM)

C[C@]12C[C@]34C[C@@H]1C[C@H](O2)[C@H]3[C@](C)(CCC(=O)Nc1c(O)ccc(C(=O)O)c1O)C(=O)C[C@@H]4SC(=O)c1ccc2ccccc2c1
MIC [1]: 4 µg/mL (≈ 6.35 µM)
MIC [2]: 0.5 µg/mL (≈ 0.794 µM)
MIC [3]: 0.5 µg/mL (≈ 0.794 µM)
MIC [4]: 2 µg/mL (≈ 3.18 µM)
MIC [6]: 1 µg/mL (≈ 1.59 µM)
MIC [7]: 1 µg/mL (≈ 1.59 µM)
MIC [8]: 1 µg/mL (≈ 1.59 µM)
MIC [9]: 1 µg/mL (≈ 1.59 µM)
MIC [10]: 1 µg/mL (≈ 1.59 µM)
MIC [11]: 0.5 µg/mL (≈ 0.794 µM)
MIC [13]: 2 µg/mL (≈ 3.18 µM)
MIC [14]: 4 µg/mL (≈ 6.35 µM)

COc1ccc(C(=O)S[C@H]2CC(=O)[C@@](C)(CCC(=O)Nc3c(O)ccc(C(=O)O)c3O)[C@@H]3[C@@H]4C[C@H]5C[C@]23C[C@]5(C)O4)cc1
MIC [1]: 2 µg/mL (≈ 3.28 µM)
MIC [2]: 1 µg/mL (≈ 1.64 µM)
MIC [3]: 1 µg/mL (≈ 1.64 µM)
MIC [4]: 1 µg/mL (≈ 1.64 µM)
Stability [5]: Stable
MIC [6]: 1 µg/mL (≈ 1.64 µM)
MIC [7]: 1 µg/mL (≈ 1.64 µM)
MIC [8]: 1 µg/mL (≈ 1.64 µM)
MIC [9]: 1 µg/mL (≈ 1.64 µM)
MIC [10]: 1 µg/mL (≈ 1.64 µM)
MIC [11]: 1 µg/mL (≈ 1.64 µM)
Stability [12]: Stable
MIC [13]: 2 µg/mL (≈ 3.28 µM)
MIC [14]: 2 µg/mL (≈ 3.28 µM)

CC(=O)NC[C@H]1CN(c2ccc(N3CCOCC3)c(F)c2)C(=O)O1 [LINEZOLID]
MIC [1]: 1 µg/mL (≈ 2.96 µM)
MIC [2]: 1 µg/mL (≈ 2.96 µM)
MIC [3]: 1 µg/mL (≈ 2.96 µM)
MIC [4]: 1 µg/mL (≈ 2.96 µM)
MIC [6]: 1 µg/mL (≈ 2.96 µM)
MIC [7]: 1 µg/mL (≈ 2.96 µM)
MIC [8]: 1 µg/mL (≈ 2.96 µM)
MIC [9]: 1 µg/mL (≈ 2.96 µM)
MIC [10]: 1 µg/mL (≈ 2.96 µM)
MIC [11]: 1 µg/mL (≈ 2.96 µM)
MIC [13]: 1 µg/mL (≈ 2.96 µM)
MIC [14]: 1 µg/mL (≈ 2.96 µM)

C[C@]12C[C@]34C[C@@H]1C[C@H](O2)[C@H]3[C@](C)(CCC(=O)Nc1c(O)ccc(C(=O)O)c1O)C(=O)C[C@@H]4SC(=O)c1ccccc1C(F)(F)F
MIC [1]: 4 µg/mL (≈ 6.18 µM)
MIC [2]: 1 µg/mL (≈ 1.54 µM)
MIC [3]: 1 µg/mL (≈ 1.54 µM)
MIC [4]: 2 µg/mL (≈ 3.09 µM)
MIC [6]: 1 µg/mL (≈ 1.54 µM)
MIC [7]: 1 µg/mL (≈ 1.54 µM)
MIC [8]: 1 µg/mL (≈ 1.54 µM)
MIC [9]: 1 µg/mL (≈ 1.54 µM)
MIC [10]: 1 µg/mL (≈ 1.54 µM)
MIC [11]: 1 µg/mL (≈ 1.54 µM)
MIC [13]: 1 µg/mL (≈ 1.54 µM)
MIC [14]: 2 µg/mL (≈ 3.09 µM)
